Measurements taken from ChEMBL document CHEMBL2086294, “Kinetics and docking studies of two potential new inhibitors of the nucleoside hydrolase from Leishmania donovani” (Eur J Med Chem, 2012).
The source made the active and inactive calls. The calls are words filed in the database; no cut-off is given here.

What was measured:
Leishmania donovani [1] = test: Ratio of inosine Km to compound Ki for Leishmania donovani recombinant nucleoside hydrolase
[2] = molecular target: Xanthine dehydrogenase/oxidase (Homo sapiens, UniProt P47989); test: Inhibition of xanthine oxidase using hypoxanthine as substrate by UV-Vis spectrophotometry
Method in brief: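 Control with xanthine oxidase and hypoxanthine: uric acid formation followed spectrophotometrically, with and without test compound.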

[3] = Inhibition of Leishmania donovani recombinant nucleoside hydrolase expressed in Escherichia coli DH5alpha coexpressing MBP using inosine as substrate by xanthine oxidase-coupled assay
Method in brief: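 MBP-fused enzyme (13 nM) with 0.3 mM inosine and xanthine oxidase (60 milliunits/mL) in 20 mM phosphate pH 8.0. Uric acid formation read at 293 nm, with at least six inhibitor concentrations. IC50 from nonlinear dose-response fit of % inhibition. Ki from five or six inhibitor concentrations at a substrate level near KM, converted with the Cheng–Prusoff equation.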

Leishmania donovani [4] = test: Competitive inhibition of Leishmania donovani recombinant nucleoside hydrolase expressed in Escherichia coli DH5alpha coexpressing MBP using inosine as substrate by Lineweaver-Burk plot analysis
Leishmania donovani [5] = test: Activity of Leishmania donovani recombinant nucleoside hydrolase expressed in Escherichia coli DH5alpha coexpressing MBP
Method in brief: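 LdNH fused to MBP, expressed from pMAL-c2-NH36 in E. coli DH5α (IPTG 0.3 mM, 2 h) and amylose-purified. Inosine hydrolysis coupled to excess xanthine oxidase (60 milliunits/mL) converting hypoxanthine to uric acid, read at 293 nm. 13 nM enzyme, inosine 0.3–3.0 KM, 20 mM phosphate pH 8.0, room temperature, triplicate. KM and Vmax from nonlinear Michaelis–Menten fit of initial velocities.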

Xanthine dehydrogenase/oxidase, sequence (P47989 whole entry): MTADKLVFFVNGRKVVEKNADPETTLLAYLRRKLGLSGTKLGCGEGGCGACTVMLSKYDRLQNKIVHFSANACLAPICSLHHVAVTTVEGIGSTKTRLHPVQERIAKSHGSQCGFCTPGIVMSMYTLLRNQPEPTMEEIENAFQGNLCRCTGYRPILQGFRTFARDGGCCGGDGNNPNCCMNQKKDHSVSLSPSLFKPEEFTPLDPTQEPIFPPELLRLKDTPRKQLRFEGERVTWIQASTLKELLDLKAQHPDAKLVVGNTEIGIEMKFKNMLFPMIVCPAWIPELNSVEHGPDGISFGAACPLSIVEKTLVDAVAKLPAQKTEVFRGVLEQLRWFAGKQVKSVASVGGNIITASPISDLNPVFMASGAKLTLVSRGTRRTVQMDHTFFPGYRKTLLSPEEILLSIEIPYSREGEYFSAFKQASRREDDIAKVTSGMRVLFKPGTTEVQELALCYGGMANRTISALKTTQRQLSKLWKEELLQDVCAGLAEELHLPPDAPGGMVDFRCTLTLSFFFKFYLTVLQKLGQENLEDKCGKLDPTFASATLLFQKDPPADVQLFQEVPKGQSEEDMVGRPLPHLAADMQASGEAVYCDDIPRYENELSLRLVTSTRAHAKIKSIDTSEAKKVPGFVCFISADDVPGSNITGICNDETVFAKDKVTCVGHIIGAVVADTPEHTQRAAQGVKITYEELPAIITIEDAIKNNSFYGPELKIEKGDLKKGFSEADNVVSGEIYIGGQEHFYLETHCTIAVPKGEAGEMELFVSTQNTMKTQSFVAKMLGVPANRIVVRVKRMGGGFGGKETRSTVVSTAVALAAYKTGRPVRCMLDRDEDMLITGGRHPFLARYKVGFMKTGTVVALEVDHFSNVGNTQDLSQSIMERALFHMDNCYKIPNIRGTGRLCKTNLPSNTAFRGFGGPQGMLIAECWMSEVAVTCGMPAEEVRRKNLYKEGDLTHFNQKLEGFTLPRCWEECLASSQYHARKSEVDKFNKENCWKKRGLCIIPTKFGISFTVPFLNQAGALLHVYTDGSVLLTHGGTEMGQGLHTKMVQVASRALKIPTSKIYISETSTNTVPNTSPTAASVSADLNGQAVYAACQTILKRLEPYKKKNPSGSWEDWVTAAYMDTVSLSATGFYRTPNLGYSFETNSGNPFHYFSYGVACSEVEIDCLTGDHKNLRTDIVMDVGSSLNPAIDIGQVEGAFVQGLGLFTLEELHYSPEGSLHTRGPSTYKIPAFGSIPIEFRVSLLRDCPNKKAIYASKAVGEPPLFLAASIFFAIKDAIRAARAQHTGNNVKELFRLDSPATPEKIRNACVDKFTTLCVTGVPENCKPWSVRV

Compound	Ratio (Leishmania donovani [1])	inhibition (INH) [2]	IC50 [3] [µM]	Ki [3] [µM]	inhibition (Leishmania donovani [4])	Km (Leishmania donovani [5]) [µM]
O=C(O)c1cn([C@@H]2O[C@H](CO)[C@@H](O)[C@H]2O)c2ccc(Cl)cc2c1=O	270	Not Active	2.66	1.6	Active	–
O=c1[nH]cnc2c1ncn2[C@@H]1O[C@H](CO)[C@@H](O)[C@H]1O	–	–	–	–	–	434
O=C(O)c1cn([C@@H]2O[C@H](CO)[C@@H](O)[C@H]2O)c2ccc(F)cc2c1=O	26	Not Active	28.9	17	Active	–
